The source of these data is ChEMBL document CHEMBL4513216, “Probing the Open Global Health Chemical Diversity Library for Multistage-Active Starting Points for Next-Generation Antimalarials” (ACS Infect Dis, 2020).

The data set in a line: Toxicity liver stage against HepG2, at 10uM. The format is cell-based. More on the design: test concentration 10 uM, cell line HepG2-A16-CD81EGFP. The settings on record: human, HepG2-A16-CD81EGFP cells; read-out: INHIBITION
In short, it runs like this: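 Uninfected HepG2-A16-CD81EGFP cells, 3 × 10^3 per well, 1536-well, plated on prespotted compound at 10 μM final, parasite-free screening media added to match infected plates; puromycin 10 μM positive, DMSO 0.5% negative; run in parallel with 48 h PbLuc assay at 37 °C, 5% CO2; viability by CellTiter-Glo luminescence, normalized to controls.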
Regarding `CNc1ncc(CN(C)C2CCN(C(C)C)CC2)cn1`, the cytotoxicity at 10 µM is -3.14%. As for `CC(C)[C@@H]1CN(C(=O)C2(c3ccccc3)CCN(C)CC2)C[C@H]1C(=O)O`, the cytotoxicity at 10 µM came out at 8.73%. The result for `Cc1sc(Oc2ccccc2Cl)nc1C(=O)O` reads 1.95%; that for `CCCn1nccc1C(=O)Nc1nc(C)c(C)s1`, -6.19%. As for `CNCC(=O)Nc1ccc(-c2cnc(NCCS(C)(=O)=O)nc2)cc1`, the cytotoxicity at 10 µM is -3.08%.

With `CCN(CC)C(=O)Nc1ccc(C(=O)N(C)C)c(C)c1`, the cytotoxicity at 10 µM stood at 7.52%. In the case of `Cc1cc(C)n(C2CCCN(C(=O)c3csc(C4CC4)n3)C2)n1` (centres undefined), the cytotoxicity at 10 µM was -2.51%. The value for `COc1ccccc1OCCN1CCCC(c2noc(C3CC3)n2)C1` (centres undefined) was 1.26%. For the compound `Cc1ccc(-c2nc(CN3CCCC3Cn3cncn3)co2)cc1` (centres undefined), the cytotoxicity at 10 µM is -7.29%.

`CC(C)C(C)(C#N)NC(=O)CN1CCCN(Cc2ccccc2F)CC1` (centres undefined): the cytotoxicity at 10 µM is -5.84%. The result for `Cc1ccc(C2CSCCN2CCS(C)(=O)=O)cc1` (centres undefined) reads -8.3%; that for `Cc1cccc(CN2C(=O)C[C@H]3[C@@H]2CCN3Cc2ccco2)n1`, -1.39%.

For the compound `CCC(C)N(Cc1cnc(NC(C)C)nc1)Cc1ccsc1` (centres undefined), the cytotoxicity at 10 µM came to 3.84%. In the case of `Cc1ccc(N(C)C2CCN(C(=O)c3n[nH]c4c3CCC4)CC2)nn1`, the cytotoxicity at 10 µM is 8%. As to `Cc1nc([C@@H]2C[C@@H]3CCN(C(=O)c4occc4C)C[C@H]3O2)no1`, the cytotoxicity at 10 µM was -1.04%.

For `CCc1noc(CN2CCC(C(=O)Nc3cnn(CC)c3)CC2)n1`, the cytotoxicity at 10 µM is 3.43%.

As for `Cc1c(C2CC(=O)Nc3c2cnn3C(C)(C)C)cnn1C` (centres undefined), the cytotoxicity at 10 µM is -2.89%. With `CC(C)NC1CCc2[nH]c(=O)ccc2C1` (centres undefined), the cytotoxicity at 10 µM came out at 3.64%. For `CC1CCCN(CC(=O)N2CCC(c3ncc4c(n3)CCNC4)CC2)C1` (centres undefined), the cytotoxicity at 10 µM came out at 7.62%. The result for `COCc1ccc(CNCc2c(C)nn(C)c2N(C)C)cc1` reads -16%. The result for `CN(C)C1CCCN(C(=O)c2cccc(-c3ncc[nH]3)c2)CC1` (centres undefined) reads 4.2%; that for `COC1CCCN(CCCc2cn[nH]c2)C1` (centres undefined), 2.24%.

Turning to `CN(C)C(=O)CN1CCN(Cc2coc(-c3cccc(F)c3)n2)CC1`, the cytotoxicity at 10 µM was -3.16%. The value for `CN(CC(=O)N1CCCC1)C(=O)c1ccccc1F` was 11.7%.

Regarding `COCCNc1ncc(-c2cccc(F)c2)c(-c2nccn2C)n1`, the cytotoxicity at 10 µM stood at 13.4%. Consider `Cc1ccc(Sc2ccc(N3CCC(C(=O)O)CC3)nn2)cc1`, for which the cytotoxicity at 10 µM was -0.0154%. The result for `CCn1cc(CN2CCCC3(CCC(=O)N(CCC(C)C)C3)C2)cn1` (centres undefined) reads -4.73%; that for `Cn1cc(CN2CC[C@@H]3[C@@H](CCC(=O)N3CCc3ccccc3)C2)cn1`, -1.45%. Consider `O=C(NC1=NCCS1)C1CSCN1C(=O)C1CCCC1` (centres undefined), for which the cytotoxicity at 10 µM was found to be 6.8%. The value for `Cc1cnc(NC2CCc3c(ccc(=O)n3CC3CC3)C2)nc1` (centres undefined) was -137%; that for `c1csc(-c2nc(CN3CCn4c(nnc4C4CC4)C3)co2)c1` was 7.17%. The value for `Cc1cccc(C2CCCN2C(=O)CN(C)S(C)(=O)=O)c1C` (centres undefined) was 12.3%; that for `Cn1cc(-c2ncc3c(c2C(=O)O)CCN(Cc2ccco2)C3)cn1` was 6.15%. As for `CNC(=O)CS(=O)(=O)Cc1cc(Cl)c2c(c1)OCCCO2`, the cytotoxicity at 10 µM was -5.61%. As to `O=C(Cc1cccs1)NCc1ccnc(C2CCCOC2)n1` (centres undefined), the cytotoxicity at 10 µM turned out to be 1.2%. The result for `CN1[C@H](CO)C[C@H](CNCc2ccc(Cl)c(F)c2)[C@@H]1c1ccccc1F` reads -8.39%; that for `CC(C)(C)c1nc(CN2CCCC2Cn2cncn2)no1` (centres undefined), 1.93%; that for `CC(=O)Nc1ccc2nc(CN(C)Cc3snnc3C)ccc2c1`, -12.8%. The result for `O=C(C1CC(=O)N(C2CCCC2)C1)N1CCN(CCn2cccc2)CC1` (centres undefined) reads 12.8%.
